Measured values as given in ChEMBL document CHEMBL4041468, “Effects of Koumine on Adjuvant- and Collagen-Induced Arthritis in Rats” (J Nat Prod, 2016).
Calls of active or inactive are those of the source.

Key:
Rattus norvegicus [1] = test: Antiarthritic activity in Lewis rat Freund's adjuvant-induced arthritis model assessed as change in liver weight at 0.6 to 15 mg/kg, ig administered through gavage pretreated for 1 hr followed by adjuvant challenge subsequent treatment for 9 days measured alternate days up to 24 days post dose; assay type: functional, organism-based
How it was run: (§1)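 Female Lewis rats (8 weeks old, 120−140 g) given a single intradermal injection of 0.1 mL CFA (10 mg heat-killed M. tuberculosis per 1 mL paraffin oil) into the right hind paw. Oral gavage in sterile saline 1 h before induction, then daily for the next 9 d. Sacrifice by exsanguination under deep anesthesia 24 d after adjuvant. Spleen, liver and thymus weighed and corrected for body weight (g/100 g). n = 10; one-way ANOVA with Student−Newman−Keuls.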

Rattus norvegicus [2] = test: Antiarthritic activity in Wistar rat type-2 collagen-induced arthritis model assessed as reduction in IL-1beta mRNA expression at 15 mg/kg, ig via gavage administered 10 consecutive days starting from day 20 post type-2 collagen injection by qPCR analysis; assay type: functional, organism-based
How it was run: (§2)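 Male Wistar rats (7 weeks old) given chicken CII (2 mg/mL in 0.1 M acetic acid) emulsified 1:1 in BCG/IFA adjuvant, two intradermal 0.3 mL injections 7 d apart. Gavage in saline daily for 10 d from day 20. Total RNA from ankle synovial tissue homogenate, reverse transcribed, qPCR in triplicate. Fold change vs blank control by 2−ΔΔCt.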

Rattus norvegicus [3] = test: Antiarthritic activity in Wistar rat type-2 collagen-induced arthritis model assessed as reduction in serum IL-1beta level at 3 to 15 mg/kg, ig via gavage administered 10 consecutive days starting from day 20 post type-2 collagen injection by ELISA method; assay type: functional, organism-based
How it was run: (§3)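 CIA Wistar rats dosed by gavage daily for 10 d from day 20 post first CII injection. Trunk blood serum stored at −70 °C. Right hind paw joint tissue homogenized at 200 mg/mL in PBS with 50 U/mL aprotinin, then centrifuged at 3000 rpm for 20 min at 4 °C. IL-1β and TNF-α quantified by ELISA kits in serum and supernatant. n = 10; one-way ANOVA with SNK.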

Rattus norvegicus [4] = test: (§4) Antiarthritic activity in Wistar rat type-2 collagen-induced arthritis model assessed as reduction in cartilage space narrowing at 0.6 to 15 mg/kg, ig via gavage administered 10 consecutive days starting from day 20 post type-2 collagen injection by X-ray method; assay type: functional, organism-based
How it was run: (§5)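 CIA in male Wistar rats (chicken CII emulsion, two intradermal injections 7 d apart); daily gavage for 10 d from day 20. After treatment, hind limbs X-rayed. Left hind paw joints fixed in 10% formalin, decalcified in 10% EDTA for 28 d at 4 °C, paraffin-embedded, sectioned at 5 μm, H&E-stained and examined by light microscopy at 100×.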

Rattus norvegicus [5] = test: Antiarthritic activity in Wistar rat type-2 collagen-induced arthritis model assessed as reduction in joint tissue TNF-alpha level at 15 mg/kg, ig via gavage administered 10 consecutive days starting from day 20 post type-2 collagen injection by ELISA method; assay type: functional, organism-based; how it was run: as §3
Rattus norvegicus [6] = test: Antiarthritic activity in Wistar rat type-2 collagen-induced arthritis model assessed as reduction in serum TNF-alpha level at 15 mg/kg, ig via gavage administered 10 consecutive days starting from day 20 post type-2 collagen injection by ELISA method; assay type: functional, organism-based; how it was run: as §3
Rattus norvegicus [7] = test: Antiarthritic activity in Lewis rat Freund's adjuvant-induced arthritis model assessed as change in thymus weight at 0.6 to 15 mg/kg, ig administered through gavage pretreated for 1 hr followed by adjuvant challenge subsequent treatment for 9 days measured alternate days up to 24 days post dose; assay type: functional, organism-based; how it was run: as §1
Rattus norvegicus [8] = test: Antiarthritic activity in Wistar rat type-2 collagen-induced arthritis model assessed as reduction in arthritis index score administered as ig via gavage for 10 consecutive days starting from day 20 post type-2 collagen injection; assay type: functional
How it was run: (§6)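 Male Wistar rats (7 weeks old) immunized with chicken CII in CFA/IFA, two intradermal 0.3 mL injections 7 d apart. Oral gavage in saline for 10 consecutive days starting day 20. Evaluation at baseline, predosing, and on alternate days thereafter: arthritis score; plethysmometer volume averaged over both hind paws; von Frey threshold 1 h post-dose (max 55 g, two repeats 10 min apart). n = 10.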

Rattus norvegicus [9] = test: (§7) Antiarthritic activity in Lewis rat Freund's adjuvant-induced arthritis model assessed as reduction in arthritis index score at 15 mg/kg, ig administered through gavage pretreated for 1 hr followed by adjuvant challenge subsequent treatment for 9 days measured alternate days up to 24 days post dose; assay type: functional, organism-based
How it was run: (§8)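 Female Lewis rats (8 weeks old) given a single intradermal injection of 0.1 mL CFA (heat-killed M. tuberculosis in paraffin oil) into the right hind paw. Gavage dosing in sterile saline 1 h before induction and daily for 9 d. Arthritis index scored (the paper reports the 18 d reading). n = 10 per group; Kruskal−Wallis with Dunn's test.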

Rattus norvegicus [10] = test: Antiarthritic activity in Wistar rat type-2 collagen-induced arthritis model assessed as reduction in bone degradation at 0.6 to 15 mg/kg, ig via gavage administered 10 consecutive days starting from day 20 post type-2 collagen injection by X-ray method; assay type: functional, organism-based; how it was run: as §5
[11] = Toxicity in ig dosed Wistar rat measured 30 mins after administration via gavage at 4 h intervals during first 24 hrs and twice a day thereafter over the next 13 days; assay type: organism-based; details: in vivo, po
How it was run: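 OECD 425 up-and-down procedure in ten 7-week-old male Wistar rats, fasted overnight. Single gavage dose at 10 mL/kg, starting at 300 mg/kg with a progression factor of 1/0.75. Survival checked at 30 min, every 4 h for 24 h, then twice daily for 13 d. LD50 reported with a 95% confidence interval.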

Rattus norvegicus [12] = test: Antiarthritic activity in Wistar rat type-2 collagen-induced arthritis model assessed as reduction in bone erosion at 0.6 to 15 mg/kg, ig via gavage administered 10 consecutive days starting from day 20 post type-2 collagen injection by X-ray method; assay type: functional, organism-based; how it was run: as §5
Rattus norvegicus [13] = test: Antiarthritic activity in Wistar rat type-2 collagen-induced arthritis model assessed as reduction in mechanical allodynia administered as ig via gavage for 10 consecutive days starting from day 20 post type-2 collagen injection; assay type: functional; how it was run: as §6
Rattus norvegicus [14] = test: Antiarthritic activity in Lewis rat Freund's adjuvant-induced arthritis model assessed as reduction in arthritis index score at 3 mg/kg, ig administered through gavage pretreated for 1 hr followed by adjuvant challenge subsequent treatment for 9 days measured alternate days up to 24 days post dose; assay type: functional, organism-based; how it was run: as §8
Rattus norvegicus [15] = test: Antiarthritic activity in Wistar rat type-2 collagen-induced arthritis model assessed as reduction in serum anti-type-2 collagen IgG level at 3 mg/kg, ig via gavage administered 10 consecutive days starting from day 20 post type-2 collagen injection by ELISA method; assay type: functional, organism-based
How it was run: (§9)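 CIA Wistar rats (chicken CII in BCG/IFA emulsion, intradermal twice 7 d apart) gavaged daily for 10 d from day 20. Serum collected after treatment; anti-CII IgG quantified with a rat anti-CII antibody ELISA kit. n = 10 per group; one-way ANOVA with Student−Newman−Keuls.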

Rattus norvegicus [16] = test: as §7, with “0.6” for “15”, “challenge and” for “challenge”; assay type: functional, organism-based; how it was run: as §8
Rattus norvegicus [17] = test: Antiarthritic activity in Lewis rat Freund's adjuvant-induced arthritis model assessed as reduction in mechanical allodynia in contralateral hind paw at 0.6 to 15 mg/kg, ig administered through gavage pretreated for 1 hr followed by adjuvant challenge and subsequent treatment for 9 days measured alternate days up to 24 days post dose; assay type: functional, organism-based
How it was run: (§10)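 Lewis rats with CFA-induced arthritis (0.1 mL intradermal, right hind paw), gavaged 1 h before induction and daily for 9 d. Mechanical withdrawal threshold measured 1 h after dosing. Rats habituated 30 min in individual cubicles; von Frey filament applied upward to the centre of each hind paw until withdrawal, maximum 55 g. Repeated twice at 10 min intervals; ipsilateral and contralateral paws recorded separately. n = 10; two-way ANOVA.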

Rattus norvegicus [18] = test: Antiarthritic activity in Lewis rat Freund's adjuvant-induced arthritis model assessed as change in spleen weight at 0.6 to 15 mg/kg, ig administered through gavage pretreated for 1 hr followed by adjuvant challenge subsequent treatment for 9 days measured alternate days up to 24 days post dose; assay type: functional, organism-based; how it was run: as §1
Rattus norvegicus [19] = test: Antiarthritic activity in Wistar rat type-2 collagen-induced arthritis model assessed as reduction in serum anti-type-2 collagen IgG level at 0.6 mg/kg, ig via gavage administered 10 consecutive days starting from day 20 post type-2 collagen injection by ELISA method; assay type: functional, organism-based; how it was run: as §9
Rattus norvegicus [20] = test: as §4, with “degeneration in joints” for “space narrowing”, “at” for “at 0.6 to”, “hematoxylin and eosin staining based light microscopy” for “X-ray method”; assay type: functional, organism-based; how it was run: as §5
Rattus norvegicus [21] = test: Antiarthritic activity in Wistar rat type-2 collagen-induced arthritis model assessed as reduction in TNF-alpha mRNA expression at 15 mg/kg, ig via gavage administered 10 consecutive days starting from day 20 post type-2 collagen injection by qPCR analysis; assay type: functional, organism-based; how it was run: as §2
Rattus norvegicus [22] = test: Antiarthritic activity in ig dosed Lewis rat Freund's adjuvant-induced arthritis model assessed as reduction in mechanical allodynia in ipsilateral hind paw administered through gavage pretreated for 1 hr followed by adjuvant challenge and subsequent treatment for 9 days measured alternate days up to 24 days post dose; assay type: functional, organism-based; how it was run: as §10
Rattus norvegicus [23] = test: Antiarthritic activity in Wistar rat type-2 collagen-induced arthritis model assessed as reduction in serum anti-type-2 collagen IgG level at 15 mg/kg, ig via gavage administered 10 consecutive days starting from day 20 post type-2 collagen injection by ELISA method; assay type: functional, organism-based; how it was run: as §9
Rattus norvegicus [24] = test: Antiarthritic activity in Wistar rat type-2 collagen-induced arthritis model assessed as reduction in joint tissue IL-1beta level at 15 mg/kg, ig via gavage administered 10 consecutive days starting from day 20 post type-2 collagen injection by ELISA method; assay type: functional, organism-based; how it was run: as §3
Rattus norvegicus [25] = test: Antiarthritic activity in Wistar rat type-2 collagen-induced arthritis model assessed as reduction in bone degeneration at 15 mg/kg, ig via gavage administered 10 consecutive days starting from day 20 post type-2 collagen injection by hematoxylin and eosin staining based light microscopy; assay type: functional, organism-based; how it was run: as §5

In the case of `C=C[C@@]12CN(C)[C@H]3C[C@]14C(=Nc1ccccc14)[C@H]1C[C@@H]2[C@@H]3CO1`, the Activity (Rattus norvegicus [1]) was “Active”, the Activity (Rattus norvegicus [2]) was “Active” and the Activity (Rattus norvegicus [3]) was “Active”. For the same compound, the Activity (Rattus norvegicus [4]) was “Active”, the Activity (Rattus norvegicus [5]) was “Active” and the Activity (Rattus norvegicus [6]) was “Active”. The Activity (Rattus norvegicus [7]) was “Active”, the Activity (Rattus norvegicus [8]) was “Dose-dependent effect” and the Activity (Rattus norvegicus [9]) was “Active”. For the same compound, the Activity (Rattus norvegicus [10]) was “Active”, the LD50 at 14 days [11] was 300 mg/kg and the Activity (Rattus norvegicus [12]) was “Active”. For the same compound, the Activity (Rattus norvegicus [13]) was “Dose-dependent effect”, the Activity (Rattus norvegicus [14]) was “Active” and the Activity (Rattus norvegicus [15]) was “Active”. The Activity (Rattus norvegicus [16]) was “Active”, the Activity (Rattus norvegicus [17]) was “inactive” and the Activity (Rattus norvegicus [18]) was “inactive”. For the same compound, the Activity (Rattus norvegicus [19]) was “inactive”, the Activity (Rattus norvegicus [20]) was “Active” and the Activity (Rattus norvegicus [21]) was “Active”. For the same compound, the Activity (Rattus norvegicus [22]) was “Dose-dependent effect”, the Activity (Rattus norvegicus [23]) was “Active” and the Activity (Rattus norvegicus [24]) was “Active”. For the same compound, the Activity (Rattus norvegicus [25]) was “Active”.
